{"source": "ChEMBL document CHEMBL5143539", "about": "“Synthesis and evaluation of dual-action kanglemycin-fluoroquinolone hybrid antibiotics” (Bioorg Med Chem Lett, 2022)", "key": {"[1]": {"system": "Staphylococcus aureus", "test": "Antibacterial activity against ciprofloxacin resistant Staphylococcus aureus harboring ParCS80F and GyrAS84L double mutant assessed as inhibition of bacterial growth", "type": "functional"}, "[2]": {"system": "Staphylococcus aureus", "test": "Antibacterial activity against Staphylococcus aureus harboring RpoBH481Y/ParCS80F/GyrAS84L triple mutant assessed as inhibition of bacterial growth", "type": "functional"}, "[3]": {"system": "HEK293", "test": "Cytotoxicity against HEK293 cells", "type": "toxicity, cell-based, Homo sapiens"}, "[4]": {"system": "Staphylococcus aureus", "test": "Antibacterial activity against wild type Staphylococcus aureus assessed as inhibition of bacterial growth", "type": "functional"}, "[5]": {"system": "Staphylococcus aureus", "test": "Antibacterial activity against rifampicin resistant Staphylococcus aureus harboring RpoBH481Y mutant assessed as inhibition of bacterial growth", "type": "functional"}, "[6]": {"system": "Escherichia coli", "test": "Antibacterial activity against Escherichia coli assessed as inhibition of bacterial growth", "type": "functional", "in_short": "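Run in duplicate, with the same result obtained in each trial.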"}}}
{"compound": "COc1c(N2C[C@@H]3CCCN(C(=O)CC(C)(C)C(=O)OC(C)[C@H]4/C=C/C=C(/C)C(=O)NC5=CC(=O)c6c(c(O)c(C)c7c6C(=O)[C@@](C)(O/C=C/[C@H](O[C@H]6C[C@@H]8OCO[C@@H]8[C@@H](C)O6)[C@@H](C)[C@@H](OC(C)=O)[C@H](C)[C@H](O)[C@H](C)[C@H]4O)O7)C5=O)[C@@H]3C2)c(F)cc2c(=O)c(C(=O)O)cn(C3CC3)c12", "note": "(stereo partly drawn)", "values": [{"measurement": "MIC", "setting": "[1]", "value": 32, "unit": "µg/mL"}, {"measurement": "MIC", "setting": "[2]", "value": "> 64", "unit": "µg/mL"}, {"measurement": "IC50", "setting": "[3]", "value": 28, "unit": "µg/mL"}, {"measurement": "MIC", "setting": "[4]", "value": 32, "unit": "µg/mL"}, {"measurement": "MIC", "setting": "[5]", "value": "> 64", "unit": "µg/mL"}, {"measurement": "MIC", "setting": "[6]", "value": "> 64", "unit": "µg/mL"}]}
{"compound": "CC(=O)O[C@H]1[C@H](C)[C@H](O)[C@H](C)[C@@H](O)[C@@H](C(C)OC(=O)C(C)(C)CC(=O)N2CCN(c3cc4c(cc3F)c(=O)c(C(=O)O)cn4C3CC3)CC2)/C=C/C=C(/C)C(=O)NC2=CC(=O)c3c(c(O)c(C)c4c3C(=O)[C@@](C)(O/C=C/[C@H](O[C@H]3C[C@@H]5OCO[C@@H]5[C@@H](C)O3)[C@H]1C)O4)C2=O", "note": "(stereo partly drawn)", "values": [{"measurement": "MIC", "setting": "[1]", "value": 32, "unit": "µg/mL"}, {"measurement": "MIC", "setting": "[2]", "value": "> 64", "unit": "µg/mL"}, {"measurement": "IC50", "setting": "[3]", "value": 23, "unit": "µg/mL"}, {"measurement": "MIC", "setting": "[4]", "value": 16, "unit": "µg/mL"}, {"measurement": "MIC", "setting": "[5]", "value": "> 64", "unit": "µg/mL"}, {"measurement": "MIC", "setting": "[6]", "value": "> 64", "unit": "µg/mL"}]}
{"compound": "CC(=O)O[C@H]1[C@H](C)[C@H](O)[C@H](C)[C@@H](O)[C@@H](C(C)OC(=O)C(C)(C)CC(=O)O)/C=C/C=C(/C)C(=O)Nc2c3oc4cc(NC5(c6c(F)cc7c(=O)c(C(=O)O)cn8c7c6OC[C@@H]8C)CC5)cc(O)c4nc-3c3c4c(c(C)c(O)c3c2=O)O[C@](C)(O/C=C/[C@H](O[C@H]2C[C@@H]3OCO[C@@H]3[C@@H](C)O2)[C@H]1C)C4=O", "note": "(stereo partly drawn)", "values": [{"measurement": "MIC", "setting": "[1]", "value": 8, "unit": "µg/mL"}, {"measurement": "MIC", "setting": "[2]", "value": "> 64", "unit": "µg/mL"}, {"measurement": "IC50", "setting": "[3]", "value": "> 64", "unit": "µg/mL"}, {"measurement": "MIC", "setting": "[4]", "value": 8, "unit": "µg/mL"}, {"measurement": "MIC", "setting": "[5]", "value": 32, "unit": "µg/mL"}, {"measurement": "MIC", "setting": "[6]", "value": 4, "unit": "µg/mL"}]}
{"compound": "COc1c(N2C[C@@H]3CCCN(CCCNc4cc(O)c5nc6c7c8c9c(C)c(O)c7c(=O)c(c-6oc5c4)NC(=O)/C(C)=C\\C=C\\[C@H](C(C)OC(=O)C(C)(C)CC(=O)O)[C@H](O)[C@@H](C)[C@@H](O)[C@@H](C)[C@H](OC(C)=O)[C@H](C)[C@@H](O[C@H]4C[C@@H]5OCO[C@@H]5[C@@H](C)O4)/C=C/O[C@@](C)(O9)C8=O)[C@@H]3C2)c(F)cc2c(=O)c(C(=O)O)cn(C3CC3)c12", "note": "(stereo partly drawn)", "values": [{"measurement": "MIC", "setting": "[1]", "value": 1, "unit": "µg/mL"}, {"measurement": "MIC", "setting": "[2]", "value": "> 64", "unit": "µg/mL"}, {"measurement": "IC50", "setting": "[3]", "value": 38, "unit": "µg/mL"}, {"measurement": "MIC", "setting": "[4]", "value": 1, "unit": "µg/mL"}, {"measurement": "MIC", "setting": "[5]", "value": 16, "unit": "µg/mL"}, {"measurement": "MIC", "setting": "[6]", "value": "> 64", "unit": "µg/mL"}]}
{"compound": "O=C(O)c1cn(C2CC2)c2cc(N3CCNCC3)c(F)cc2c1=O", "note": "[CIPROFLOXACIN]", "values": [{"measurement": "MIC", "setting": "[1]", "value": 32, "unit": "µg/mL"}, {"measurement": "MIC", "setting": "[4]", "value": 0.25, "unit": "µg/mL"}, {"measurement": "MIC", "setting": "[5]", "value": 0.25, "unit": "µg/mL"}]}
{"compound": "CO/N=C1\\CN(c2nc3c(cc2F)c(=O)c(C(=O)O)cn3C2CC2)CC1CNC(=O)CC(C)(C)C(=O)OC(C)[C@H]1/C=C/C=C(/C)C(=O)NC2=CC(=O)c3c(c(O)c(C)c4c3C(=O)[C@@](C)(O/C=C/[C@H](O[C@H]3C[C@@H]5OCO[C@@H]5[C@@H](C)O3)[C@@H](C)[C@@H](OC(C)=O)[C@H](C)[C@H](O)[C@H](C)[C@H]1O)O4)C2=O", "note": "(stereo partly drawn)", "values": [{"measurement": "MIC", "setting": "[1]", "value": 8, "unit": "µg/mL"}, {"measurement": "MIC", "setting": "[2]", "value": "> 64", "unit": "µg/mL"}, {"measurement": "IC50", "setting": "[3]", "value": "> 64", "unit": "µg/mL"}, {"measurement": "MIC", "setting": "[4]", "value": 16, "unit": "µg/mL"}, {"measurement": "MIC", "setting": "[5]", "value": "> 64", "unit": "µg/mL"}, {"measurement": "MIC", "setting": "[6]", "value": "> 64", "unit": "µg/mL"}]}
{"compound": "CC(=O)O[C@H]1[C@H](C)[C@H](O)[C@H](C)[C@@H](O)[C@@H](C(C)OC(=O)C(C)(C)CC(=O)N[C@H]2[C@@H]3CN(c4nc5c(cc4F)c(=O)c(C(=O)O)cn5-c4ccc(F)cc4F)C[C@@H]32)/C=C/C=C(/C)C(=O)NC2=CC(=O)c3c(c(O)c(C)c4c3C(=O)[C@@](C)(O/C=C/[C@H](O[C@H]3C[C@@H]5OCO[C@@H]5[C@@H](C)O3)[C@H]1C)O4)C2=O", "note": "(stereo partly drawn)", "values": [{"measurement": "MIC", "setting": "[1]", "value": 8, "unit": "µg/mL"}, {"measurement": "MIC", "setting": "[2]", "value": "> 64", "unit": "µg/mL"}, {"measurement": "IC50", "setting": "[3]", "value": "> 64", "unit": "µg/mL"}, {"measurement": "MIC", "setting": "[4]", "value": 8, "unit": "µg/mL"}, {"measurement": "MIC", "setting": "[5]", "value": 16, "unit": "µg/mL"}, {"measurement": "MIC", "setting": "[6]", "value": "> 64", "unit": "µg/mL"}]}
{"compound": "COc1c(N2CCN(C(=O)CC(C)(C)C(=O)OC(C)[C@H]3/C=C/C=C(/C)C(=O)NC4=CC(=O)c5c(c(O)c(C)c6c5C(=O)[C@@](C)(O/C=C/[C@H](O[C@H]5C[C@@H]7OCO[C@@H]7[C@@H](C)O5)[C@@H](C)[C@@H](OC(C)=O)[C@H](C)[C@H](O)[C@H](C)[C@H]3O)O6)C4=O)C(C)C2)c(F)cc2c(=O)c(C(=O)O)cn(C3CC3)c12", "note": "(stereo partly drawn)", "values": [{"measurement": "MIC", "setting": "[1]", "value": 32, "unit": "µg/mL"}, {"measurement": "MIC", "setting": "[2]", "value": "> 64", "unit": "µg/mL"}, {"measurement": "IC50", "setting": "[3]", "value": 21, "unit": "µg/mL"}, {"measurement": "MIC", "setting": "[4]", "value": 64, "unit": "µg/mL"}, {"measurement": "MIC", "setting": "[5]", "value": "> 64", "unit": "µg/mL"}, {"measurement": "MIC", "setting": "[6]", "value": "> 64", "unit": "µg/mL"}]}
{"compound": "COc1c(N2CCCC(N(C)C(=O)CC(C)(C)C(=O)OC(C)[C@H]3/C=C/C=C(/C)C(=O)NC4=CC(=O)c5c(c(O)c(C)c6c5C(=O)[C@@](C)(O/C=C/[C@H](O[C@H]5C[C@@H]7OCO[C@@H]7[C@@H](C)O5)[C@@H](C)[C@@H](OC(C)=O)[C@H](C)[C@H](O)[C@H](C)[C@H]3O)O6)C4=O)C2)c(F)cc2c(=O)c(C(=O)O)cn(C3CC3)c12", "note": "(stereo partly drawn)", "values": [{"measurement": "MIC", "setting": "[1]", "value": 16, "unit": "µg/mL"}, {"measurement": "MIC", "setting": "[2]", "value": "> 64", "unit": "µg/mL"}, {"measurement": "IC50", "setting": "[3]", "value": 23, "unit": "µg/mL"}, {"measurement": "MIC", "setting": "[4]", "value": 32, "unit": "µg/mL"}, {"measurement": "MIC", "setting": "[5]", "value": "> 64", "unit": "µg/mL"}, {"measurement": "MIC", "setting": "[6]", "value": "> 64", "unit": "µg/mL"}]}
{"compound": "CC(=O)O[C@H]1[C@H](C)[C@H](O)[C@H](C)[C@@H](O)[C@@H](C(C)OC(=O)C(C)(C)CC(=O)O)/C=C/C=C(/C)C(=O)Nc2c3oc4cc(N5Cc6cc(-c7ccc8c(=O)c(C(=O)O)cn(C9CC9)c8c7OC(F)F)ccc6[C@H]5C)cc(O)c4nc-3c3c4c(c(C)c(O)c3c2=O)O[C@](C)(O/C=C/[C@H](O[C@H]2C[C@@H]3OCO[C@@H]3[C@@H](C)O2)[C@H]1C)C4=O", "note": "(stereo partly drawn)", "values": [{"measurement": "MIC", "setting": "[1]", "value": 1, "unit": "µg/mL"}, {"measurement": "MIC", "setting": "[2]", "value": "> 64", "unit": "µg/mL"}, {"measurement": "IC50", "setting": "[3]", "value": "> 64", "unit": "µg/mL"}, {"measurement": "MIC", "setting": "[4]", "value": 1, "unit": "µg/mL"}, {"measurement": "MIC", "setting": "[5]", "value": 2, "unit": "µg/mL"}, {"measurement": "MIC", "setting": "[6]", "value": 16, "unit": "µg/mL"}]}
{"compound": "COc1c(N2CCCC(N(C)CCCNc3cc(O)c4nc5c6c7c8c(C)c(O)c6c(=O)c(c-5oc4c3)NC(=O)/C(C)=C\\C=C\\[C@H](C(C)OC(=O)C(C)(C)CC(=O)O)[C@H](O)[C@@H](C)[C@@H](O)[C@@H](C)[C@H](OC(C)=O)[C@H](C)[C@@H](O[C@H]3C[C@@H]4OCO[C@@H]4[C@@H](C)O3)/C=C/O[C@@](C)(O8)C7=O)C2)c(F)cc2c(=O)c(C(=O)O)cn(C3CC3)c12", "note": "(stereo partly drawn)", "values": [{"measurement": "MIC", "setting": "[1]", "value": 8, "unit": "µg/mL"}, {"measurement": "MIC", "setting": "[2]", "value": "> 64", "unit": "µg/mL"}, {"measurement": "IC50", "setting": "[3]", "value": "> 64", "unit": "µg/mL"}, {"measurement": "MIC", "setting": "[4]", "value": 8, "unit": "µg/mL"}, {"measurement": "MIC", "setting": "[5]", "value": 16, "unit": "µg/mL"}, {"measurement": "MIC", "setting": "[6]", "value": "> 64", "unit": "µg/mL"}]}
